# Screening results deposited in PubChem by Broad Institute.
# A1 apoptosis 2: A1 inhibition read as caspase activation; MEF A1-2A-BIM cells, caspase-Glo luminescence, 3 h; percent of clofoctol response, DMSO zero; caspase activation, % (concentration not given with the values); 24,000 tested, under 10 active; in the data active = caspase activation above about 5.9%
#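 Test system – A1-2A-BIM-expressing MEF cells · Input – 2500 cells/well · Medium – RPMI-1640 growth medium with 10% FBS · Compound dosing – 50 nL pinned compound · Timing – 3 h compound exposure at 37 °C · Technique – Caspase-Glo luminescence (DEVD substrate) · Evaluation – Caspase-3/7 activity from luminescence increase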
# T cruzi intra: inhibitors of intracellular Trypanosoma cruzi | activity score (inhibition), % at 5.01 µM | AID 651903 | hit rate 4.9% among 22,000 | intracellular Trypanosoma cruzi in host cells, plate reader; in the data active = activity score above about 55%;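 note: parasites and compound incubated about four days before reading; 0% = median of neutral control wells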
# INS-1E ATP HTS: INS-1E beta cell protection from cytokine death; AID 488910; hit rate 0.1% among 20,000; protection from cytokine-induced ATP loss, % at 10 µM; INS-1E cytokine-induced death, ATP luminescence, 48 h; normalised: neutral wells 0, positive control 100;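 active = mean replicate protection from cytokine-induced ATP loss at least 50% and at least 75% of replicates each reaching 50%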
#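 Material: INS-1E rat cells; Quantity: 8000 cells/well; Buffer or medium: phenol-red-free RPMI with 5% fetal bovine serum; Probe or stimulus: cytokine cocktail of IFN-γ, TNF-α and IL-1β; Compound dosing: single test concentration per compound, delivered by pin transfer; Incubation: 48 h co-treatment, 10 min post-lysis read; Signal: CellTiter-Glo luminescence.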
# * hit, by the source's call; / = not tested or not shown. This excerpt belongs to a sample that is enriched for hits.
SMILES,A1 apoptosis 2,T cruzi intra,INS-1E ATP HTS
COc1ccc([Si](C)(C)[C@@H]2[C@@H](CCn3cc(CCO)nn3)O[C@]3(C(=O)N(C)c4ccccc43)[C@H]2C)cc1,1.4,/,/
C[C@H](CO)N1C[C@H](C)[C@H](CN(C)Cc2cccc(C(F)(F)F)c2)Oc2ncc(-c3cccc(C(F)(F)F)c3)cc2C1=O,-0.4,88.8*,/
O=C(CCCCCCC(=O)Nc1ccccc1O)N/N=C/c1ccc(O)cc1O,/,8.8,8.1
C[C@@H]1CN([C@H](C)CO)C(=O)c2cccc(NC(=O)Nc3ccc(C(F)(F)F)cc3)c2O[C@@H]1CN(C)Cc1ccc(C(F)(F)F)cc1,-0.8,88.6*,-37.3
C[C@H]1CN([C@@H](C)CO)C(=O)Cc2cc(NC(=O)Cc3cn(C)c4ccccc34)ccc2O[C@H]1CN(C)Cc1ccc(C(F)(F)F)cc1,2.2,75.3*,-51.6
C[C@H]1CN([C@@H](C)CO)C(=O)Cc2cc(NC(=O)Cc3ccccc3)ccc2O[C@@H]1CN(C)Cc1ccc(-c2ccccc2)cc1,/,64.3*,-19.1
C[C@@H]1CCCCO[C@H](CN(C)C(=O)Nc2ccc(C(F)(F)F)cc2)[C@@H](C)CN([C@H](C)CO)C(=O)c2cc(NC(=O)Nc3ccccc3)ccc2O1,0.8,57.1*,-29.1
C[C@@H]1CN([C@H](C)CO)C(=O)Cc2cc(NS(=O)(=O)c3ccc(F)cc3)ccc2O[C@@H]1CN(C)Cc1ccccc1,0.1,62.5*,-5.7
O=C(CCCCCC(=O)N/N=C/c1cc(O)ccc1[N+](=O)[O-])NO,-1.0,-4.6,-5.5
Cc1noc(C)c1S(=O)(=O)Nc1ccc2c(c1)CC(=O)N([C@@H](C)CO)C[C@H](C)[C@@H](CN(C)Cc1ccc(-c3ccccc3)cc1)O2,0.1,66.2*,-3.5
COc1ccc(-c2cn(CC(=O)N3CCOCC3)nn2)cc1OC,0.2,/,/
COc1ccc(CN(C)C[C@H]2OCCCC[C@H](C)Oc3ccc(NC(=O)Nc4ccc(C(F)(F)F)cc4)cc3C(=O)N([C@H](C)CO)C[C@@H]2C)cc1,1.0,/,/
O=C(CCCCCCC(=O)Nc1ccccc1O)N/N=C/c1ccc[nH]1,0.4,4.6,9.9
COC(=O)CCCCCCC(=O)N/N=C/c1ccc(F)c(Oc2ccccc2)c1,-0.2,5.8,1.2
COc1ccc(NC(=O)Nc2ccc3c(c2)C(=O)N([C@H](C)CO)C[C@H](C)[C@@H](CN(C)Cc2ccc(Cl)c(Cl)c2)OCCCC[C@@H](C)O3)cc1,1.5,59.4*,-45.5
C[C@H]1CN([C@@H](C)CO)C(=O)Cc2cc(NC(=O)C3CC3)ccc2O[C@@H]1CN(C)Cc1ccc(C(F)(F)F)cc1,0.0,74.2*,-0.2
C[C@@H]1CN([C@@H](C)CO)C(=O)c2cccc(NC(=O)c3cnccn3)c2O[C@H]1CN(C)Cc1ccc(Oc2ccccc2)cc1,/,33.0,-30.5
COc1ccc(S(=O)(=O)Nc2ccc3c(c2)CC(=O)N([C@H](C)CO)C[C@@H](C)[C@@H](CN(C)Cc2ccc(Oc4ccccc4)cc2)O3)cc1,0.3,70.1*,-29.5
C[C@@H]1CN([C@H](C)CO)C(=O)Cc2cc(NC(=O)Nc3ccc(C(F)(F)F)cc3)ccc2O[C@H]1CN(C)CC1CCCCC1,/,82.8*,-18.2
COC(=O)c1ccc(/C=N/NC(=O)c2ccccn2)cc1,-10.7,/,/
COc1ccc(S(=O)(=O)Nc2ccc3c(c2)CC(=O)N([C@H](C)CO)C[C@H](C)[C@@H](CN(C)Cc2ccc(-c4ccccc4)cc2)O3)cc1,-0.7,/,/
O=C(O)CCCCCCC(=O)N/N=C/c1ccc(-c2cccc(Cl)c2)o1,/,3.8,21.7
C[C@@H]1CN([C@H](C)CO)C(=O)c2cccc(NC(=O)c3ccc(-c4nccs4)cc3)c2O[C@H]1CN(C)Cc1ccccc1,-1.0,38.6,-13.2
C[C@@H]1CN([C@H](C)CO)C(=O)c2cccc(NC(=O)C3CCCCC3)c2O[C@H]1CN(C)Cc1ccc(Cl)c(Cl)c1,0.0,59.6*,-16.6
Cc1noc(C)c1S(=O)(=O)Nc1ccc2c(c1)CC(=O)N([C@H](C)CO)C[C@H](C)[C@H](CN(C)Cc1ccc(Oc3ccccc3)cc1)O2,2.0,/,-26.6
SMILES,A1 apoptosis 2,T cruzi intra,INS-1E ATP HTS
COc1ccc(NC(=O)Nc2ccc3c(c2)CC(=O)N([C@H](C)CO)C[C@H](C)[C@H](CN(C)Cc2ccc(-c4ccccc4)cc2)O3)cc1,-0.3,15.1,-35.9
O=C(CCCCCCC(=O)Nc1ccccc1O)N/N=C/c1cccnc1Br,/,3.5,3.9
C[C@H](CO)N1C[C@H](C)[C@@H](CN(C)Cc2ccc(C(=O)Nc3ccccc3N)cc2)Oc2ccc(NC(=O)Nc3ccccc3)cc2CC1=O,-1.3,/,/
CCCCCCC/C=N/NC(=O)c1ccccc1O,-0.1,-10.2,-2.2
C[C@@H]1CCCCO[C@@H](CN(C)Cc2ccccc2)[C@H](C)CN([C@@H](C)CO)C(=O)c2cc(NC(=O)Nc3cccc4ccccc34)ccc2O1,-1.3,/,/
C[C@H](CO)N1C[C@H](C)[C@H](CN(C)CC2CCCCC2)Oc2c(NC(=O)c3ccncc3)cccc2C1=O,/,52.3,-4.1
CC(=O)Nc1ccc(C(=O)Nc2ccccc2[N+](=O)[O-])cc1,-2.0,/,/
C[C@H]1CCCCO[C@H](CN(C)C(=O)Nc2ccccc2)[C@@H](C)CN([C@@H](C)CO)C(=O)c2cc(NC(=O)Nc3ccc(C(F)(F)F)cc3)ccc2O1,1.0,/,/
C[C@H]1CN([C@@H](C)CO)C(=O)c2cccc(NS(=O)(=O)c3ccc(F)cc3)c2O[C@H]1CN(C)Cc1ccc(C(=O)Nc2ccccc2N)cc1,0.1,60.4*,-17.8
COc1ccc(NC(=O)Nc2ccc3c(c2)C(=O)N([C@@H](C)CO)C[C@@H](C)[C@H](CN(C)Cc2ccc(C(F)(F)F)cc2)OCCCC[C@@H](C)O3)cc1,0.8,/,/
Cc1noc(C)c1S(=O)(=O)N(C)C[C@H]1Oc2ccc(NC(=O)Nc3ccc(C(F)(F)F)cc3)cc2CC(=O)N([C@H](C)CO)C[C@@H]1C,1.2,/,/
COc1ccc(NC(=O)N(C)C[C@H]2OCCCC[C@@H](C)Oc3ccc(NC(=O)Nc4ccc(C(F)(F)F)cc4)cc3C(=O)N([C@H](C)CO)C[C@@H]2C)cc1,-0.1,57.1*,-19.1
C[C@@H]1CN([C@@H](C)CO)C(=O)c2cccc(NC(=O)Nc3ccc4c(c3)OCO4)c2O[C@@H]1CN(C)Cc1ccc(C(=O)O)cc1,/,-17.4,2.9
CN(C)CCCOc1ccc(/C=N/NC(=O)c2ccccn2)cc1,-4.6,21.1,5.2
C=CCNC(=O)[C@H]1[C@@H]2C(=O)O[C@@H](c3ccccc3)[C@@H](c3ccccc3)N2[C@@H](c2ccc(O)cc2)[C@]12C(=O)N(C(=O)OCCOC)c1ccc(C#CC3=CCCCC3)cc12,1.4,/,/
C[C@@H]1CN([C@H](C)CO)C(=O)c2cccc(NC(=O)Nc3ccc4c(c3)OCO4)c2O[C@H]1CN(C)Cc1ccc(C(F)(F)F)cc1,0.2,9.4,-7.1
CC12N=C3SCC(=O)N3[C@H](c3ccccc3O1)[C@H]2CO,-0.2,/,/
C[C@H]1CN([C@@H](C)CO)C(=O)c2cccc(NC(=O)c3ccc(-c4nccs4)cc3)c2O[C@H]1CN(C)C(=O)Nc1ccc(C(F)(F)F)cc1,/,23.6,-10.7
C[C@@H]1CN([C@H](C)CO)C(=O)c2cccc(NC(=O)c3ccc(-c4nccs4)cc3)c2O[C@H]1CN(C)C(=O)Nc1ccc(C(F)(F)F)cc1,/,76.9*,-3.9
C[C@@H]1CN([C@@H](C)CO)C(=O)c2cccc(NC(=O)c3ccc(-c4nccs4)cc3)c2O[C@H]1CN(C)Cc1ccc(C(=O)Nc2ccccc2N)cc1,/,48.1,19.3
C[C@H](CO)N1C[C@H](C)[C@@H](CN(C)Cc2ccc(-c3ccccc3)cc2)Oc2ccc(NS(=O)(=O)c3cccs3)cc2CC1=O,0.1,/,/
